Experimental data: publication PMC3831659 (European journal of medicinal chemistry, 2013)

Legend:
[1] = system: T. cruzi (amastigotes); conditions: clinically more relevant form of T. cruzi; cited from earlier work
[2] = system: Vero cells; assay: Cytotoxicity for Vero cells; format: cell-based
[3] = system: Trypanosoma cruzi; conditions: protection not as efficient as ketoconazole (positive control); cited from earlier work
[4] = system: epimastigotes (EP strain); conditions: ergosterol and its 24-ethyl analogue; cited from earlier work
[5] = system: Toxoplasma gondii (tachyzoites); assay: T. gondii tachyzoites growth assay; format: cell-based; conditions: tachyzoites expressing red fluorescent protein in hTERT cells
Outline: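 hTERT host cells grown in high-glucose DMEM with 1% fetal bovine serum, 2 mM glutamine and 1 mM pyruvate at 37 °C in humid 5% CO2. They were inoculated with 4 × 10⁴ RFP-expressing tachyzoites/well in the same medium. Plates were incubated at 37 °C and read daily through covered lids, bottom fluorescence ex 544/em 590 nm. EC50 was fitted as I = Imax·C/(EC50 + C), with Imax = 100%.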

Structure (SMILES)	Cytotoxicity on Vero cells ED50 ([2]; Alamar Blue assay)	Toxoplasma gondii (tachyzoites) ED50 [5]	also measured
N#CSCCOc1ccc(Oc2ccccc2)cc1 [WC-9, 4-Phenoxyphenoxyethyl thiocyanate]	–	–	IC50 against T. cruzi amastigotes [1]: low nanomolar range; Cytotoxicity on Vero cells ED50 ([2]; African green monkey): > 50 µM; effect on parasitemia in murine models of Chagas disease [3]: able to impair parasitemia; depletion of parasite endogenous sterols [4]: almost complete disappearance of the parasite sterols
COc1ccc(Oc2ccc(OCCSC#N)cc2)cc1 [Compound 21, 4-(4-Methoxyphenoxy)phenoxyethyl Thiocyanate]	> 100 µM	–	–
c1cncc(Oc2ccc(OCCOC3CCCCO3)cc2)c1 (stereo not drawn) [Compound 25, 4-(Pyridin-3-yloxy)phenoxyethyl Tetrahydro-2H-pyran-2-yl Ether]	> 50 µM	vanishing antiparasitic activity	–
COc1cccc(Oc2ccc(OCCSC#N)cc2)c1 [Compound 22, 4-(3-Methoxyphenoxy)phenoxyethyl Thiocyanate]	> 50 µM	6.7 ± 3.1 µM	–
N#CSCCOc1ccc(Oc2cccnc2)cc1 [Compound 28, 4-(Pyridin-3-yloxy)phenoxyethyl Thiocyanate]	> 50 µM	7.5 ± 0.8 µM	–
COc1ccc(Oc2cccc(OCCSC#N)c2)cc1 [Compound 37, 3-(4-Methoxyphenoxy)phenoxyethyl Thiocyanate]	> 50 µM	–	–
O=[N+]([O-])c1cccc(Oc2ccc(OCCOC3CCCCO3)cc2)c1 (stereo not drawn) [Compound 10, 4-(3-Nitrophenoxy)phenoxyethyl Tetrahydro-2H-pyran-2-yl Ether]	> 50 µM	–	–
N#CSCCOc1ccc(Oc2cccc([N+](=O)[O-])c2)cc1 [Compound 13, 4-(3-Nitrophenoxy)phenoxyethyl Thiocyanate]	> 50 µM	–	–
N#CSCCOc1cccc(Oc2ccccc2)c1 [Compound 36, 3-Phenoxyphenoxyethyl Thiocyanate]	> 50 µM	–	–
